Assays:
Format in all cases: functional
Cavia porcellus [1] = species on record: Cavia porcellus; assay: Open epicutaneous test for sensitization in presence of bihapten 1 as sensitizer on guinea pigs with skin intensity test scale (erythema plus swelling of the test area); Value indicates number of animals
In short: (§1)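 Female Himalayan spotted guinea pigs (300–500 g) sensitized with three intradermal nuchal injections (0.1 mL) on alternate days of the hapten (2.5% w/v) emulsified 1:1 in Freund's complete adjuvant/saline. Elicitation by open epicutaneous test with the hapten at 2% w/v in 4:1 acetone/olive oil. Eight animals per group, with FCA-treated controls. Average skin reaction is the sum of test scores divided by the number of animals tested.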

Cavia porcellus [2] = species on record: Cavia porcellus; assay: Open cutaneous test for sensitization in presence of lactone 8 (pretreated with bihapten 1)as sensitizer on guinea pigs with skin intensity test scale (slight erythema not covering the whole test area); Value indicates number of animals; in short: as §1
Cavia porcellus [3] = species on record: Cavia porcellus; assay: Open epicutaneous test for sensitization in presence of lactone 8 (pretreated with bihapten 1)as sensitizer on guinea pigs with skin intensity test scale (erythema plus swelling of the test area); in short: as §1
Cavia porcellus [4] = species on record: Cavia porcellus; assay: Open epicutaneous test for sensitization as average skin reaction in presence of bihapten 1 as sensitizer on guinea pigs; Value indicates number of animals; in short: as §1
Cavia porcellus [5] = species on record: Cavia porcellus; assay: Open epicutaneous test for sensitization in presence of bihapten 1 as sensitizer on guinea pigs with skin intensity test scale (definite erythema covering the whole test area); Value indicates number of animals; in short: as §1
Cavia porcellus [6] = species on record: Cavia porcellus; assay: Open epicutaneous test for sensitization in presence of lactone 8 as sensitizer on guinea pigs with skin intensity test scale (slight erythema not covering the whole test area); Value indicates number of animals; in short: as §1
Cavia porcellus [7] = species on record: Cavia porcellus; assay: Open epicutaneous test for sensitization in presence of lactone 8 as sensitizer on guinea pigs with skin intensity test scale (definite erythema covering the whole test area); Value indicates number of animals; in short: as §1
Cavia porcellus [8] = species on record: Cavia porcellus; assay: Open epicutaneous test for sensitization in presence of bihapten 1 as sensitizer on guinea pigs with skin intensity test scale (erythema plus swelling going well beyond the); Value indicates number of animals; in short: as §1
Cavia porcellus [9] = species on record: Cavia porcellus; assay: Open epicutaneous test for sensitization in presence of lactone 8 (pretreated with bihapten 1)as sensitizer on guinea pigs with skin intensity test scale (definite erythema covering the whole test area); Value indicates number of animals; in short: as §1
Cavia porcellus [10] = species on record: Cavia porcellus; assay: Open epicutaneous test for sensitization in presence of lactone 8 as sensitizer on guinea pigs with skin intensity test scale (erythema plus swelling of the test area); Value indicates number of animals; in short: as §1
Cavia porcellus [11] = species on record: Cavia porcellus; assay: Open epicutaneous test for sensitization in presence of bihapten 1 as sensitizer on guinea pigs with skin intensity test scale (no reaction); Value indicates number of animals; in short: as §1
Cavia porcellus [12] = species on record: Cavia porcellus; assay: Open epicutaneous test for sensitization as average skin reaction in presence of lactone 8 (pretreated with bihapten 1) as sensitizer on guinea pigs; Value indicates number of animals; in short: as §1
Cavia porcellus [13] = species on record: Cavia porcellus; assay: Open epicutaneous test for sensitization in presence of lactone 8 as sensitizer on guinea pigs as number of positive animals responded; in short: as §1
Cavia porcellus [14] = species on record: Cavia porcellus; assay: Open epicutaneous test for sensitization in presence of lactone 8 (pretreated with bihapten 1)as sensitizer on guinea pigs with skin intensity test scale (erythema plus swelling going well beyond); Value indicates number of animals; in short: as §1
Cavia porcellus [15] = species on record: Cavia porcellus; assay: Open epicutaneous test for sensitization in presence of bihapten 1 as sensitizer on guinea pigs as number of positive animals responded; in short: as §1
Cavia porcellus [16] = species on record: Cavia porcellus; assay: Open epicutaneous test for sensitization in presence of lactone 8 (pretreated with bihapten 1)as sensitizer on guinea pigs with skin intensity test scale (no reaction); Value indicates number of animals; in short: as §1
Cavia porcellus [17] = species on record: Cavia porcellus; assay: Open epicutaneous test for sensitization as average skin reaction in presence of lactone 8 as sensitizer on guinea pigs; Value indicates number of animals; in short: as §1
Cavia porcellus [18] = species on record: Cavia porcellus; assay: Open epicutaneous test for sensitization in presence of lactone 8 as sensitizer on guinea pigs with skin intensity test scale (no reaction); Value indicates number of animals; in short: as §1
Cavia porcellus [19] = species on record: Cavia porcellus; assay: Open epicutaneous test for sensitization in presence of bihapten 1 as sensitizer on guinea pigs with skin intensity test scale (slight erythema not covering the whole test area); Value indicates number of animals; in short: as §1
Cavia porcellus [20] = species on record: Cavia porcellus; assay: Open epicutaneous test for sensitization in presence of lactone 8 (pretreated with bihapten 1) as sensitizer on guinea pigs as number of positive animals responded; in short: as §1
Cavia porcellus [21] = species on record: Cavia porcellus; assay: Open epicutaneous test for sensitization in presence of lactone 8 as sensitizer on guinea pigs with skin intensity test scale (erythema plus swelling going well beyond); Value indicates number of animals; in short: as §1
Cavia porcellus [22] = species on record: Cavia porcellus; assay: Open cutaneous test for sensitization in presence of lactone 8 as sensitizer on guinea pigs with skin intensity test scale (erythema plus swelling going well beyond); Value indicates number of animals; in short: as §1
Cavia porcellus [23] = species on record: Cavia porcellus; assay: Open epicutaneous test for sensitization in presence of lactone 8 (pretreated with bihapten 1) as sensitizer on guinea pigs with skin intensity test scale (slight erythema not covering the whole test area); Value indicates number of animals; in short: as §1
Cavia porcellus [24] = species on record: Cavia porcellus; assay: Open epicutaneous test for sensitization in presence of bihapten 1 as sensitizer on guinea pigs with skin intensity test scale (erythema plus swelling going well beyond); Value indicates number of animals; in short: as §1
Cavia porcellus [25] = species on record: Cavia porcellus; assay: Open epicutaneous test for sensitization in presence of lactone 8 (pretreated with bihapten 1) as sensitizer on guinea pigs with skin intensity test scale (erythema plus swelling going well beyond); Value indicates number of animals; in short: as §1
Cavia porcellus [26] = species on record: Cavia porcellus; assay: Open epicutaneous test for sensitization in presence of lactone 8 (pretreated with bihapten 1) as sensitizer on guinea pigs with skin intensity test scale (erythema plus swelling of the test area); Value indicates number of animals; in short: as §1
Cavia porcellus [27] = species on record: Cavia porcellus; assay: Open cutaneous test for sensitization in presence of lactone 8 as sensitizer on guinea pigs with skin intensity test scale (slight erythema not covering the whole test area); Value indicates number of animals; in short: as §1
Cavia porcellus [28] = species on record: Cavia porcellus; assay: Open epicutaneous test for sensitization in presence of lactone 8 (pretreated with bihapten 1) as sensitizer on guinea pigs with skin intensity test scale (definite erythema covering the whole test area); Value indicates number of animals; in short: as §1
Cavia porcellus [29] = species on record: Cavia porcellus; assay: Open cutaneous test for sensitization in presence of lactone 8 as sensitizer on guinea pigs with skin intensity test scale (erythema plus swelling of the test area); Value indicates number of animals; in short: as §1
Cavia porcellus [30] = species on record: Cavia porcellus; assay: Open cutaneous test for sensitization in presence of lactone 8 as sensitizer on guinea pigs with skin intensity test scale (no reaction); Value indicates number of animals; in short: as §1
Cavia porcellus [31] = species on record: Cavia porcellus; assay: Open cutaneous test for sensitization in presence of lactone 8 as sensitizer on guinea pigs with skin intensity test scale (definite erythema covering the whole test area); Value indicates number of animals; in short: as §1
Cavia porcellus [32] = species on record: Cavia porcellus; assay: Open epicutaneous test for sensitization in presence of lactone 8 (pretreated with bihapten 1) as sensitizer on guinea pigs with skin intensity test scale (no reaction); Value indicates number of animals; in short: as §1

C=C1CC(CCCCCCCCCc2cccc(O)c2O)OC1=O (configuration not stated)
Skin reaction (Cavia porcellus [1]): 0 | Skin reaction (Cavia porcellus [2]): 0 | Skin reaction (Cavia porcellus [3]): 0 | Average for skin reaction (Cavia porcellus [4]): 1 | Skin reaction (Cavia porcellus [5]): 8 | Skin reaction (Cavia porcellus [6]): 0 | Skin reaction (Cavia porcellus [7]): 3 | Skin reaction (Cavia porcellus [8]): 0 | Skin reaction (Cavia porcellus [9]): 8 | Skin reaction (Cavia porcellus [10]): 5 | Skin reaction (Cavia porcellus [11]): 0 | Average for skin reaction (Cavia porcellus [12]): 1 | No. of positive animals (Cavia porcellus [13]): 8 | Skin reaction (Cavia porcellus [14]): 0 | No. of positive animals (Cavia porcellus [15]): 8 | Skin reaction (Cavia porcellus [16]): 0 | Average for skin reaction (Cavia porcellus [17]): 1.6 | Skin reaction (Cavia porcellus [18]): 0 | Skin reaction (Cavia porcellus [19]): 0 | No. of positive animals (Cavia porcellus [20]): 8 | Skin reaction (Cavia porcellus [21]): 0

C=C1CC(CCCCCCCCCc2cccc(OC)c2OC)OC1=O (configuration not stated)
Skin reaction (Cavia porcellus [22]): 8 | Skin reaction (Cavia porcellus [1]): 0 | Skin reaction (Cavia porcellus [23]): 6 | Skin reaction (Cavia porcellus [24]): 0 | Skin reaction (Cavia porcellus [25]): 0 | Average for skin reaction (Cavia porcellus [4]): 0 | Skin reaction (Cavia porcellus [5]): 0 | Skin reaction (Cavia porcellus [26]): 0 | Skin reaction (Cavia porcellus [27]): 0 | Skin reaction (Cavia porcellus [28]): 2 | Skin reaction (Cavia porcellus [11]): 0 | Average for skin reaction (Cavia porcellus [12]): 0.6 | No. of positive animals (Cavia porcellus [13]): 8 | No. of positive animals (Cavia porcellus [15]): 0 | Average for skin reaction (Cavia porcellus [17]): 3 | Skin reaction (Cavia porcellus [29]): 0 | Skin reaction (Cavia porcellus [19]): 0 | Skin reaction (Cavia porcellus [30]): 0 | No. of positive animals (Cavia porcellus [20]): 8 | Skin reaction (Cavia porcellus [31]): 0 | Skin reaction (Cavia porcellus [32]): 0

— ChEMBL document CHEMBL1123663, “Double-headed haptens with pyrocatechol (poison ivy like) and methylene lactone functional groups: a search for skin-tolerance inducers” (1987)
